Legend:
Kunming mice = test: Acute toxicity study, single intraperitoneal dose; assay type: in vivo
In short: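 Kunming mice, four groups of 8 (half male, half female), each given one intraperitoneal injection of test compound at 10, 20 or 40 mg/kg or vehicle. Mortality and clinical signs in eyes, skin and fur recorded. Body weights measured daily after treatment. Mice dissected to check for ascites and liver volume.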

4T1 tumor = test: In vivo antitumor effect, orthotopic 4T1 tumor-bearing mice; settings: 2 mg/kg, in comparison with the control group
MDA-MB-231 cells = test: Apoptosis detection assay; assay type: cell-based, human
In short: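 MDA-MB-231 cells seeded at 5 × 10^5 cells/mL in six-well plates. Treated with test compound at different concentrations for 24 h (48 h per results text); combretastatin A4 as positive control. Cells trypsinised, washed twice in cold PBS, resuspended in binding buffer, then stained with annexin V-FITC 15 min at room temperature. PI added for a further 15 min in the dark. Read by flow cytometry.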

AURKA = target: T1, AURKA (Homo sapiens, UniProt O14965); test: Enzyme inhibition AURKA; assay type: biochemical; settings: tested at 100 μM
T1 sequence (O14965 1-403): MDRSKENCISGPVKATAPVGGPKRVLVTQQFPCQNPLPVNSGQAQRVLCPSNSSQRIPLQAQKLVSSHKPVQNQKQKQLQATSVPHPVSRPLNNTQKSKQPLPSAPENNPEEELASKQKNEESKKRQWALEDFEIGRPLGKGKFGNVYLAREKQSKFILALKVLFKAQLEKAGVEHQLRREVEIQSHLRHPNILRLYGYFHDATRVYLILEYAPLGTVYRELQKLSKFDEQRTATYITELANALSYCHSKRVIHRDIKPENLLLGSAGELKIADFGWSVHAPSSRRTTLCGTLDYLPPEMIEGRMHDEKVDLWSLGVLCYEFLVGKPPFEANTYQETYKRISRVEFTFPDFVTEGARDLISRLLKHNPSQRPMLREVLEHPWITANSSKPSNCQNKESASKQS

JAK2 = JAK2 (Homo sapiens, UniProt O60674); test: Enzyme inhibition JAK2; assay type: biochemical
MAPK10 = MAPK10 (Homo sapiens, UniProt P53779); test: Enzyme inhibition MAPK10; assay type: biochemical; settings: tested at 100 μM
[1] = female mice, highest dose group (40 mg/kg)

Chain of JAK2 (O60674 whole entry): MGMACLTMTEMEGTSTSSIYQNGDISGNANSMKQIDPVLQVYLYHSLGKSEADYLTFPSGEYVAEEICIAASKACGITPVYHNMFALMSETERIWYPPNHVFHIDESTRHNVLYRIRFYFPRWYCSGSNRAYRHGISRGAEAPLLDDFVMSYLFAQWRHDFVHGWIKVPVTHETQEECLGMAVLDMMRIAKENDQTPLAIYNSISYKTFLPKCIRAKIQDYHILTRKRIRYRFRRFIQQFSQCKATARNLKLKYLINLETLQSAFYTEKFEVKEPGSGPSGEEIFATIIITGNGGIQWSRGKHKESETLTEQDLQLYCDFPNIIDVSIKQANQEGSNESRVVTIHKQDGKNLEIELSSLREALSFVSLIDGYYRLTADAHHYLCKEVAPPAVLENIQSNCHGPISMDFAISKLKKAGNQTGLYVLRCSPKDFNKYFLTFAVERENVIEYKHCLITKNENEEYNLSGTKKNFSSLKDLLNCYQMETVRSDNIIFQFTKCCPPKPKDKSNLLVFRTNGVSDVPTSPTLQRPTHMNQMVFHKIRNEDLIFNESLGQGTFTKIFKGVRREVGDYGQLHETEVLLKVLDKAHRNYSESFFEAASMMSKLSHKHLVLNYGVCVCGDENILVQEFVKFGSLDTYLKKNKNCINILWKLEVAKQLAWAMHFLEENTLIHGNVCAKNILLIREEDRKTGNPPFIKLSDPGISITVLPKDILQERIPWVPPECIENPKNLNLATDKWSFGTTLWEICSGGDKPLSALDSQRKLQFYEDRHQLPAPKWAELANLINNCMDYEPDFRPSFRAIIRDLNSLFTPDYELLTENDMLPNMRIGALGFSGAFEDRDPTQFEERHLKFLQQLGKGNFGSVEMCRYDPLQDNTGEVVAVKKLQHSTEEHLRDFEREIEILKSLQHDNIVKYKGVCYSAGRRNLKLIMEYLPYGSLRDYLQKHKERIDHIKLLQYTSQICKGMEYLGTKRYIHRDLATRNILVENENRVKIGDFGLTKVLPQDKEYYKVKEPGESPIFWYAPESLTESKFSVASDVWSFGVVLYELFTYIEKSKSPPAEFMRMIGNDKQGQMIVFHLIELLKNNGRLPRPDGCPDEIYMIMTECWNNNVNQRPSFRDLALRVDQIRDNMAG
Chain of MAPK10 (P53779 whole entry): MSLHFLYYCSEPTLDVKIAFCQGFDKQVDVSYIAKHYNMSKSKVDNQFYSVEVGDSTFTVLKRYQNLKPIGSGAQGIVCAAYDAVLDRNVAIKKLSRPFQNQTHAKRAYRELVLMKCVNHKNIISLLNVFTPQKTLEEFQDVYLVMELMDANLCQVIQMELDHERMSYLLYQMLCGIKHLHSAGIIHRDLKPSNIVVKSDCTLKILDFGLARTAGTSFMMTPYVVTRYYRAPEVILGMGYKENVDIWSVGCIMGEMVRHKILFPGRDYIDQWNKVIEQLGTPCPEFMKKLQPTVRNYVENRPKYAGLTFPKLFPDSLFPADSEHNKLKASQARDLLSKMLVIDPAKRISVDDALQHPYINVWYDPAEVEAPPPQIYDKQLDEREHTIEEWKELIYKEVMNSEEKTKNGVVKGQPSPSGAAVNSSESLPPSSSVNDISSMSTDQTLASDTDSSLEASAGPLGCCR

## O=C1C=CC2(C=C1)OCC(=O)N2c1nc(-c2cccc3ccccc23)nn1-c1ccccc1 [Compound 6a, 4-(3-(Naphthalen-1-yl)-1-phenyl-1H-1,2,4-triazol-5-yl)-1-oxa-4-azaspiro[4.5] deca-6,9-diene-3,8-dione]
Kunming mice; 20 mg/kg
  toxicity to the major organ in mice: no apparent toxicity
Kunming mice; 40 mg/kg
  clinical signs in the eyes, skin, and fur: no remarkable clinical signs
Kunming mice; [1]
  ascites at dissection: Ascites were detected
  liver volume at dissection: decreased liver volume
Kunming mice; highest dose group (40 mg/kg)
  gain of bodyweight: lower than the other three groups
Kunming mice; single dose 10, 20, 40 mg/kg i.p.
  mortality: No mortality occurred
4T1 tumor
  size of the spleen and liver: enlarged
MDA-MB-231 cells; MDA-MB-231, 1 μM
  early and late apoptosis: induced both early and late apoptosis
MDA-MB-231 cells; MDA-MB-231, 48 h of treatment
  induction of cell apoptosis: induce cell apoptosis in a dose-dependent manner
AURKA
  effect on AURKA: did not have any significant effect
JAK2
  inhibition on the Janus kinases 2: weak inhibition
JAK2; Inhibitory effect (IC50) JAK2 Repeat 1, Repeat 1
  IC50: 41.3 µM
JAK2; Inhibitory effect (IC50) JAK2 Repeat 2, Repeat 2
  IC50: 76.6 µM
MAPK10
  effect on MAPK10: did not have any significant effect

Source: paper PMC8569940 (European journal of medicinal chemistry, 2020)
